Out of some 190,000 compounds screened, about 1,300 (0.68%) were called active.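 Rule for the calls: active = primary screen inhibition at 20 µM above a set limit (cut at about 50% in these data); inactive = the rest.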 The sample as a whole holds a higher share of actives than the screen did.
The molecules below were run on diaphorase (Clostridium kluyveri) (assay: diaphorase inhibitors and chemical oxidizers, primary screen, counter-screen for diaphorase-coupled primary assays, biochemical, uHTS, resorufin fluorescence (AID 1217;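 note: plate controls were DMSO with full reaction for no effect and wells lacking NADH for full effect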)). Settings: diaphorase resazurin-to-resorufin fluorescence, NADH, 16 min; at 20 µM; active compounds read high; bacterial (C. kluyveri) enzyme, not human.
In short: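 Assay system: diaphorase enzyme from Clostridium kluyveri; Input: enzyme working solution with 0.14 U/mL diaphorase; Timing: 16 min at room temperature; Technique: resorufin fluorescence, excitation 544 nm, emission 590 nm; Benchmarks: positive control minus NADH, DMSO neutral control.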

Compound | inhibition
COc1ccc2c(c1)C(C)=CC(C)(C)N2C(=O)CNCc1ccc2c(c1)OCO2 | 34.2% (inactive)
CCOc1ccc(CN2CCN(Cc3ccc(C)o3)CC2CCO)cc1 (centres undefined) | -6.4% (inactive)
CCN(CC)c1ccc2oc(=O)c(C)nc2c1 | 62.3% (active)
O=C1CCCC2=C1C(c1cccs1)CC(=O)N2c1ccc(F)cc1 (centres undefined) | 6.3% (inactive)
O=C(CCc1ccccc1)NNC(=O)c1ccc(Br)cc1 | -5.7% (inactive)
O=C(CSc1nnc(-c2cccnc2)n1Cc1ccco1)c1ccc(Cl)cc1 | 16.4% (inactive)
COC(=O)/C=C\C(=O)Nc1cccc([N+](=O)[O-])c1 | -5.8% (inactive)
C/C(=N\Nc1ccc([N+](=O)[O-])cc1)c1ccc(-n2nncc2C(C)(C)C)cc1 | 5% (inactive)
CCCn1c(SCC(=O)N2CCc3ccccc32)nnc1-c1ccncc1 | 6.2% (inactive)
CC(C)c1ccc(Nc2nnc(SCC(=O)c3nnc(-c4ccccc4)o3)s2)cc1 | 18.8% (inactive)
Cc1coc2c(O)cc3c(c12)OC1(N2CCCCC2)C(=O)NCCCC31 (centres undefined) | 56.1% (active)
C/C(O)=C\c1nc(=O)c2c(C)cc(C)nc2n1-c1ccccc1 | 13.4% (inactive)
COC(=O)C1=C(C)NC(=O)CC1c1ccccc1OC (centres undefined) | 6.8% (inactive)
CN(CCc1cn[nH]c1)C(=O)CC1C(=O)NCCN1Cc1cccc(Oc2ccccc2)c1 (centres undefined) | 8.5% (inactive)
CC(C)(C)N(CC#CCC(O)(c1ccccc1)C1CCCC1)CCO (centres undefined) | 57.2% (active)
CC(=O)Nc1ccc(S(=O)(=O)N(CCc2ccccc2)CC(=O)N/N=C/c2ccc(C(=O)O)cc2)cc1 | 0.3% (inactive)
O=C(Nc1cc(N2CCOCC2)ncn1)NC1(C(F)(F)F)Oc2ccc(Cl)cc2O1 (centres undefined) | 62.6% (active)
O=c1[nH]n2c(=O)c3c([nH]c2c1N=Nc1ccccc1)CCC3 | 20.3% (inactive)
Cc1nccn1CC(=O)N/N=C/c1ccc(O)c(O)c1 | 50.4% (active)
COCCCNC(=S)NC(=O)c1ccc([N+](=O)[O-])cc1 | 9.4% (inactive)
CN(C(=O)CSc1nnc(Nc2ccccc2)s1)C1CCS(=O)(=O)C1 (centres undefined) | 15% (inactive)
COC(=O)C[n+]1cccc2ccccc21 | 2.1% (inactive)
CCc1cccc(NC(=O)CCNS(=O)(=O)c2cccc3nonc23)c1 | 6.4% (inactive)
COc1ccc(N(C(=O)c2ccc(C)cc2)S(=O)(=O)c2cccs2)cc1 | 18.3% (inactive)
COc1ccc(CNC(=O)CN(Cc2ccc(Cl)cc2)S(C)(=O)=O)cc1 | 12.3% (inactive)

Compound | inhibition
Cc1cccc(C2c3[nH]c4ccccc4c3CCN2C(=O)c2cc(-c3cccn3C)n[nH]2)n1 (centres undefined) | 37% (inactive)
COc1ccc(-c2csc(Nc3ccccn3)n2)cc1 | 10.1% (inactive)
COCCNC(=O)Nc1ccc2nc(-c3ccco3)c(-c3ccco3)nc2c1 | 70.2% (active)
c1coc(-c2nc3nc4ccccc4n3nc2-c2ccco2)c1 | 57.8% (active)
COc1cccc(CN(C)CC(=O)Nc2ccccc2C(=O)Nc2ccccc2)c1 | 26.6% (inactive)
COc1ccc(C[C@H]2CN3C(=NC[C@H]3C)N2CCNC(=O)CCC2CCCCC2)cc1 | 0.9% (inactive)
OCCC1CN(Cc2cccn2-c2nccs2)CCN1CCc1ccccc1 (centres undefined) | 18.5% (inactive)
COCCN(C(=O)CCC(=O)Nc1nccs1)C(C(=O)NC(C)(C)C)c1ccc(Cl)cc1 (centres undefined) | 10.1% (inactive)
Cc1ccnc(Nc2nc3ccccc3s2)n1 | -16.3% (inactive)
CCOc1ccc(CN2CCCN(C)CC2)cc1 | 76.8% (active)
CC(C)N1CCC(N2CCN(Cc3cccnc3)CC2CCO)CC1 (centres undefined) | -0.8% (inactive)
CC(=O)NC1C(OCc2ccccc2)OC(COC(C)=O)C(OC(C)=O)C1OC(C)=O (centres undefined) | 9% (inactive)
CCN(CC)S(=O)(=O)c1cccc(-c2n[nH]c(=S)n2/N=C/c2ccc(C(=O)OC)cc2)c1 | 66.5% (active)
S=c1[nH]nc(-c2cccs2)n1/N=C/c1cccs1 | 51.3% (active)
Cc1csc(SCC(=O)Nc2sccc2C#N)n1 | -2.4% (inactive)
S=C(NCC1CCCO1)N1CCN(c2ccc(Cl)c(Cl)c2)CC1 (centres undefined) | 21.1% (inactive)
O=C(Cc1cccs1)Nc1nnc(SCc2ccc(F)cc2)s1 | 11.1% (inactive)
O=C(Cc1ccc(-n2c(=O)[nH]c3ccccc3c2=O)cc1)N1CCN(c2cccc(Cl)c2)CC1 | 19.4% (inactive)
COc1ccc(N(C)S(=O)(=O)c2cccc3nsnc23)cc1 | 3.7% (inactive)
CC(C)c1ccc(/C=C/C(=O)NNC(=O)c2cccnc2)cc1 | 6.9% (inactive)
O=C(CSc1n[nH]c(-c2cccnc2)n1)Nc1ccnc2ccccc12 | 54% (active)
COc1ccccc1Oc1ccc(S(=O)(=O)Nc2cccnc2)cc1 | 9.6% (inactive)
COc1ccc(-c2csc(Nc3ccc(O)cc3)n2)cc1 | -2.2% (inactive)
Cn1c2ccccc2c(=O)c2c(O)cccc21 | -1% (inactive)
Cn1c(-c2ccco2)nc2cc3ccccc3cc21 | 18.4% (inactive)

Compound | inhibition
Clc1ccccc1CSc1nnc(-c2ccco2)c(-c2ccco2)n1 | 46.2% (inactive)
C=CCOc1cccc(CNn2cn[nH]c2=S)c1 | 14% (inactive)
CCOC(=O)N1CCN(C(=O)Cc2ccc(-n3c(=S)[nH]c4ccccc4c3=O)cc2)CC1 | 51.3% (active)
CCN(CC)c1ccc(C(=O)N/N=C/c2ccc(N3CCOCC3)cc2)cc1 | 14.2% (inactive)
CCCn1c(C)cc(C(=O)COC(=O)c2c(C)nn(-c3ccccc3)c2C)c1C | 18.9% (inactive)
COc1cc2sc(C)nc2cc1C | 6% (inactive)
CCN1CCN(C(c2cccnc2)c2cc(Cl)c3cccnc3c2O)CC1 (centres undefined) | 54.7% (active)
COc1cccc(-c2ccc(C#N)c(SCC(=O)NCCc3ccc(Cl)cc3)n2)c1 | 7% (inactive)
CC(=O)Nc1ccc(OCC(=O)NCc2ccc(C)cc2)cc1 | 11.1% (inactive)
COc1cccc(OC)c1C(=O)NC(=S)Nc1ccc(N2CCOCC2)c(Cl)c1 | 27.9% (inactive)
CCOC(=O)C1(S(=O)(=O)c2ccccc2)CCN(Cc2ccccc2)CC1 | 16.8% (inactive)
Cc1cc(=O)[nH]c(=S)[nH]1 | 5.9% (inactive)
CN(C)NC(=O)C(NC(=O)c1ccc(N)cc1)C12CC3CC(CC(C3)C1)C2 (centres undefined) | 4.7% (inactive)
COc1ccc2c(c1)C(C)=CC(C)(C)N2C(=O)Nc1ccccc1 | 74.3% (active)
Cc1cc(Oc2ccccc2)nc(N2CCOCC2)n1 | 8.4% (inactive)
O=C1CC(=O)Nc2cc(S(=O)(=O)N3CCN(c4cccc(C(F)(F)F)c4)CC3)ccc2N1 | 0.3% (inactive)
C#Cc1ccc([C@@H]2C=C(C(=O)O)O[C@H](OCCCCO)C2)cc1 | 15% (inactive)
Cc1cccc(NC(=O)CSc2nnc(-c3ccco3)o2)c1 | 9.8% (inactive)
Oc1c(C=Nc2cccc3nsnc23)ccc2ccccc12 | 62.8% (active)
CCN1C(=O)c2cccc3c(N)ccc1c23 | 57.3% (active)
CC(/C=N/NC(=O)c1cc(-c2ccc3ccccc3c2)n[nH]1)=C\c1ccco1 | 5.2% (inactive)
CCC(C)(C)N=C(NC#N)Nc1cccnc1 | 59.6% (active)
c1ccc(-c2cc3c(NCC4COc5ccccc5O4)ncnc3s2)cc1 (centres undefined) | 14.4% (inactive)
Cc1nn(C)c(Oc2ccccc2)c1[N+](=O)[O-] | 13.6% (inactive)
CCOC(=O)C1(CC2CCCCO2)CCN(Cc2nc(-c3cccs3)oc2C)CC1 (centres undefined) | 56.2% (active)

Compound | inhibition
Cc1cc(C)n(CC(=O)Nc2ccc([N+](=O)[O-])cc2)n1 | 19.4% (inactive)
O=C(COc1ccc(Cl)cc1)NCc1nnc(SCC(=O)NCC2CCCO2)o1 (centres undefined) | 3.2% (inactive)
O=C(CCN1C(=O)c2ccccc2C1=O)NCCCn1ccnc1 | -0.3% (inactive)
CCOC(=O)C1CCN(C(=O)C2(NC(=O)Nc3cccc(F)c3)CCCCC2)CC1 | -16.4% (inactive)
O=C(C1CCN(S(=O)(=O)c2ccc(Br)s2)CC1)N1CCN(C2CCCCC2)CC1 | 18.2% (inactive)
COc1cccc(NC(=O)c2ccc(S(=O)(=O)N(C)C)cc2)c1 | 5.6% (inactive)
CC(C)(C)SCCNC(=O)c1cccc([N+](=O)[O-])c1 | 1.8% (inactive)
Brc1ccc(CSc2ccc(-c3ccco3)nn2)cc1 | 6.5% (inactive)
c1ccc(CSc2nnc(-c3ccco3)c(-c3ccco3)n2)cc1 | 52.9% (active)
CC(C)C(C)(C#N)NC(=O)CSc1nncn1-c1ccccc1 (centres undefined) | 12.5% (inactive)
Cc1cc(-c2csc(N)n2)c(C)n1-c1ccccc1 | 19.9% (inactive)
COc1cc(CNCCN(C)C)ccc1OCc1c(F)cccc1Cl | 3.9% (inactive)
Oc1ccccc1/C=N/n1c(-c2cccs2)n[nH]c1=S | 35.3% (inactive)
C/C(=N\NC(=O)OC(C)(C)C)c1ccc[nH]1 | 1.8% (inactive)
COc1ccc(/C=C/CN2CCN(Cc3ccc(C)cc3)C(CCO)C2)cc1 (centres undefined) | 7.2% (inactive)
CN(c1ccc(C(=O)NCc2ccccn2)cc1)S(C)(=O)=O | 5.3% (inactive)
CC(Sc1nc2c([nH]c3ccccc32)c(=O)n1C)c1ccccc1 (centres undefined) | 2.9% (inactive)
CN(Cc1cc2cc(F)ccc2[nH]1)Cc1nc(-c2cnccn2)no1 | 15.3% (inactive)
O=C(COC(=O)c1cc([N+](=O)[O-])ccc1NCc1ccccc1)NC1CCCCC1 | 3% (inactive)
CCn1cc(C(=O)NCc2ccc3c(c2)OCO3)c2cc(OC)c(OC)cc2c1=O | 59.4% (active)
S=C(Cc1ccc(Cl)cc1)N1CCOCC1 | -0.3% (inactive)
COc1ccc(NC(=S)NCCN2CCC(C)CC2)cc1 | -1.3% (inactive)
CN(C)CCN=c1cc(-c2ccccc2)oc2ccc(Cl)cc12 | -1.4% (inactive)
O=C(N1CCCCC1)N1CCN(C(=O)N2CCCCC2)CC1 | -5.4% (inactive)

From PubChem BioAssay AID1217 (Sanford-Burnham Center for Chemical Genomics, 2008)
